Results taken from ChEMBL document CHEMBL1150129, “Daucane phytoestrogens: a structure-activity study” (J Nat Prod, 2002).
Activity calls are given as the source filed them. No cut-off for these calls is given here.

target: T1, Estrogen receptor (Homo sapiens) (UniProt P03372); test: Displacement of [2,4,6,7-3H]estradiol from human recombinant ERalpha receptor
T1 sequence (whole entry): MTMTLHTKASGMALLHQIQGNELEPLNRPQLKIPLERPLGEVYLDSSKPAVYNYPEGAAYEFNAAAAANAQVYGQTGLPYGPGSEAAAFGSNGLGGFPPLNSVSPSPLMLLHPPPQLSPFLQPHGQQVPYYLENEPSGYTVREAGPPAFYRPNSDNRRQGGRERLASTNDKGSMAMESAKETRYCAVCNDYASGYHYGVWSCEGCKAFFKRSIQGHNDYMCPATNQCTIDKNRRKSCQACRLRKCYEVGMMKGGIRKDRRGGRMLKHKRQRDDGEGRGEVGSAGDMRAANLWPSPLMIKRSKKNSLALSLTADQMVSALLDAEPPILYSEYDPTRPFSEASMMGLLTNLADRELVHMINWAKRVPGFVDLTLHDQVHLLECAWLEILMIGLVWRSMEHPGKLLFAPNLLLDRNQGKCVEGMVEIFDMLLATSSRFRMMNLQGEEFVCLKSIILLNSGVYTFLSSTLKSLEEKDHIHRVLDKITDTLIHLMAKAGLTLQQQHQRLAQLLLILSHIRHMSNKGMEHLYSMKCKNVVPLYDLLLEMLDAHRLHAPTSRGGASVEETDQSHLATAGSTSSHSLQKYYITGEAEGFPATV
In short: (§1)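 Recombinant human ERα or ERβ (1.5 nM) with 15 nM [3H]-17β-estradiol and diluted compounds in pH 7.5 Tris buffer with 10% glycerol, 2 mM DTT, 1 mg/mL BSA; overnight at 4 °C. Bound ligand captured on hydroxylapatite, washed thrice (ERα: Tris/KCl/EDTA/EGTA; ERβ: Tris only), ethanol-extracted, radioactivity counted.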

| Activity | Compound |
| --- | --- |
| < 1% | CC(=O)Oc1ccc(C(=O)O[C@H]2CC(C)=CC[C@@]3(C)CC[C@@](O)(C(C)C)[C@H]23)cc1 |

target: T1, Estrogen receptor (Homo sapiens); test: Binding affinity to human ERalpha expressed in yeast relative to estradiol
In short: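 Yeast (Saccharomyces cerevisiae) estrogen screen expressing human ERα with estrogen-responsive sequences driving lac-Z. Compound aliquots dried into wells before assay. β-Galactosidase activity read as chlorophenol red β-D-galactopyranoside hydrolysis, absorbance 540 nm.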

| Activity | Compound |
| --- | --- |
| < 0.0001% | CC1=CC[C@@]2(C)CC[C@@](O)(C(C)C)[C@@H]2[C@@H](OC(=O)Cc2ccc(O)cc2)C1 |
| < 0.0001% | CC1=CC[C@@]2(C)CC[C@@](O)(C(C)C)[C@@H]2[C@@H](OC(=O)/C=C/c2ccc(O)cc2)C1 |
| inactive | CC1=CC[C@@]2(C)CC[C@@](O)(C(C)C)[C@@H]2[C@@H](OC(=O)c2ccccc2)C1 |
| < 0.0001% | COc1ccc(C(=O)O[C@H]2CC(C)=CC[C@@]3(C)CC[C@@](O)(C(C)C)[C@H]23)cc1 |
| inactive | COc1cc(C(=O)O[C@H]2CC(C)=CC[C@@]3(C)CC[C@@](O)(C(C)C)[C@H]23)ccc1O |
| inactive | COc1cc(CC(=O)O[C@H]2CC(C)=CC[C@@]3(C)CC[C@@](O)(C(C)C)[C@H]23)ccc1O |
| < 0.1% | CC1=CC[C@@]2(C)CC[C@@](O)(C(C)C)[C@@H]2[C@@H](OC(=O)c2ccc(O)c(O)c2)C1 |
| 0.2% | CC(=O)Oc1ccc(C(=O)O[C@H]2CC(C)=CC[C@@]3(C)CC[C@@](O)(C(C)C)[C@H]23)cc1 |

The remaining lines, values behind:

| Compound | Activity |
| --- | --- |
| COc1cc(C(=O)O[C@H]2CC(C)=CC[C@@]3(C)CC[C@@](O)(C(C)C)[C@H]23)cc(OC)c1OC | inactive |
| COc1cc(/C=C/C(=O)O[C@H]2CC(C)=CC[C@@]3(C)CC[C@@](O)(C(C)C)[C@H]23)cc(OC)c1O | inactive |
| COc1cc(/C=C/C(=O)O[C@H]2CC(C)=CC[C@@]3(C)CC[C@@](O)(C(C)C)[C@H]23)ccc1O | inactive |
| CC1=CC[C@@]2(C)CC[C@@](O)(C(C)C)[C@@H]2[C@@H](OC(=O)/C=C/c2ccc(O)c(O)c2)C1 | inactive |
| CC1=CC[C@@]2(C)CC[C@@](O)(C(C)C)[C@@H]2[C@@H](OC(=O)CCc2ccc(O)cc2)C1 | < 0.0001% |
| CC1=CC[C@@]2(C)CC[C@@](O)(C(C)C)[C@@H]2[C@@H](OC(=O)CCc2ccc(O)c(O)c2)C1 | inactive |

target: Estrogen receptor beta (Homo sapiens) (UniProt Q92731); test: Displacement of [2,4,6,7-3H]estradiol from human recombinant ERbeta receptor; in short: as §1
Sequence (Q92731 whole entry): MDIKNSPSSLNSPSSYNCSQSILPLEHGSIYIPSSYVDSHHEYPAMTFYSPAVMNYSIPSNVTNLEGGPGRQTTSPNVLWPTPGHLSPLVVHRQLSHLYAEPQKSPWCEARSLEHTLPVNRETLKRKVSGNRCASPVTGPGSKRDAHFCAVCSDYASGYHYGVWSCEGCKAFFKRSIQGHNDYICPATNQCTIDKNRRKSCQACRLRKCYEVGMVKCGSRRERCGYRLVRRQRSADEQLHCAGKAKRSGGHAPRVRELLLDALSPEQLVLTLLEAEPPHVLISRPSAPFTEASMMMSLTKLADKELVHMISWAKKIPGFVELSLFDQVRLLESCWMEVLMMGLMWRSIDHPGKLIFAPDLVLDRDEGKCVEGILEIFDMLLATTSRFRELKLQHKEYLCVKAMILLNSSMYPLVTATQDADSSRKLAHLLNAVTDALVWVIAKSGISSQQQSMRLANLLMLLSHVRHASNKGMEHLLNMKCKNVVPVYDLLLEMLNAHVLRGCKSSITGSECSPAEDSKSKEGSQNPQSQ

| Activity | Compound |
| --- | --- |
| < 1% | CC(=O)Oc1ccc(C(=O)O[C@H]2CC(C)=CC[C@@]3(C)CC[C@@](O)(C(C)C)[C@H]23)cc1 |
